From paper PMC4562733 (International Journal of Nanomedicine, 2015)
Values after ≈ are worked out from the molar mass of the structure shown.

Tests used:
[1] = Release of free PTX in PBS; type: physicochemical; conditions: PBS pH 7.4, 37°C, 4 hours
Procedure, shortened: (§1)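 Test conjugate was dissolved at 5 mg per 2.5 mL in PBS pH 7.4 or human plasma and held at 37°C for up to 12 hours. Aliquots were drawn at set times and free PTX was extracted into ethyl acetate. Free PTX was quantified by reverse-phase C18 HPLC at 1 mL per minute and 30°C, with UV detection at 227 nm.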

A549 cells [2] = assay: Cellular uptake by flow cytometry; type: cell-based, human; conditions: A549, 1 mg/mL, 8 hours
Procedure, shortened: (§2)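 Cells were seeded at 5×10^5 per well in culture medium (37°C, 5% CO2) and left overnight. They were then given 1 mg/mL solution of the FITC- or 5-aminofluorescein-labelled folate–PTX conjugates and incubated 8 h at 37°C. Cells were resuspended in PBS and immediately analysed by flow cytometry for percentage of fluorescent cells.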

[3] = PTX loading by HPLC standard curve; type: physicochemical; conditions: HPLC peak area versus PTX content, n=5
Procedure, shortened: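 PTX content of the conjugate was calculated theoretically and checked against an HPLC standard curve of peak area versus PTX content, with standards in anhydrous ethyl alcohol.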

A549 cells [4] = assay: Apoptosis study, PI staining and flow cytometry; type: cell-based, human; conditions: A549, 24 hours, 1 mg/mL
Procedure, shortened: (§3)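 Cells grown at 37°C, 5% CO2 in DMEM or RPMI 1640 with 10% FBS and penicillin/streptomycin. They were exposed for 24 h to free PTX or the fluorescein-labelled folate–PTX conjugates, added as a 1 mg/mL solution. Cells were then resuspended in binding buffer, stained with propidium iodide, and analysed at once by flow cytometry. The PI-positive late apoptotic/necrotic quadrant (Q4) was scored.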

A549 tumors = assay: In vivo antitumor activity; parameters: species or system nude mice; conditions: for tumor growth inhibition rate: 5 mg/kg i.v. every 3 days, five injections
Procedure, shortened: (§4)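 Tumor cells implanted in the upper right axillary fossa of nude mice; treatment began when tumors reached 0.2–0.5 cm diameter. Mice were randomized to four groups (n=5): PBS pH 7.4 control, free paclitaxel, or test conjugates, each at 5 mg/kg in 0.2 mL. Dosing was by tail vein every 3 days, five injections over 15 days. Tumor volume and body weight were recorded daily; values are mean ± SD.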

[5] = tested on: tumor cell lines (MDA-MB-231, MCF-7, A549); assay: Cellular uptake by flow cytometry, tumor groups together; type: cell-based, human; conditions: range over the three tumor cell lines
Procedure, shortened: as §2

MCF-7 cells [6] = assay: Cellular uptake by flow cytometry; type: cell-based, human; conditions: MCF-7, 1 mg/mL, 8 hours
Procedure, shortened: as §2

MDA-MB-231 cells [7] = assay: Cellular uptake by flow cytometry; type: cell-based, human; conditions: MDA-MB-231, 1 mg/mL, 8 hours
Procedure, shortened: as §2

MCF-7 cells [8] = assay: Apoptosis study, PI staining and flow cytometry; type: cell-based, human; conditions: MCF-7, 24 hours, 1 mg/mL
Procedure, shortened: as §3

HEK293 cells = assay: Cellular uptake by flow cytometry; type: cell-based, human; conditions: HEK293 normal cells, 1 mg/mL, 8 hours
Procedure, shortened: as §2

MCF-7 tumors = assay: In vivo antitumor activity; parameters: species or system nude mice; conditions: MCF-7-bearing mice; for tumor growth inhibition rate: 5 mg/kg i.v. every 3 days, five injections
Procedure, shortened: as §4

[9] = tested on: MDA-MB-231, MCF-7, and A549 cancer cells; assay: Cell viability; type: cell-based, human
Procedure, shortened: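 MTT assay. Cells were plated at 5×10^3 per well and exposed for 48 h to PTX or the conjugates (theoretical PTX content 45.93% and 47.71%) at […]–1 μg/mL, equal to 0.01435–0.4771 μg/mL conjugated PTX. Each drug was tested in six wells. MTT (5 mg/mL stock) was then added and absorbance read at 490 nm.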

MDA-MB-231 cells [10] = assay: Apoptosis study, PI staining and flow cytometry; type: cell-based, human; conditions: MDA-MB-231, 24 hours, 1 mg/mL
Procedure, shortened: as §3

normal (Kunming) mice = assay: Acute toxicity; conditions: tail vein, mice
Acute toxicity = conditions: both, Kunming, mouse, in vivo, iv
Aqueous solubility = type: physicochemical; conditions: water, room temperature (25°C), n=4
[11] = Release of free PTX in human plasma, HPLC; type: in vitro ADME; conditions: 37°C, 4 hours
Procedure, shortened: as §1

Row | Molecule | free PTX released [1] [%] | cell uptake rate (A549 cells [2]) [%] | PTX loading [3] | late apoptosis/necrotic value (Q4) (A549 cells [4]) [%] | tumor growth inhibition rate (A549 tumors; A549-bearing mice) [%] | percentage cell uptake in the tumor groups [5] | cell uptake rate (MCF-7 cells [6]) [%] | cell uptake rate (MDA-MB-231 cells [7]) [%] | late apoptosis/necrotic value (Q4) (MCF-7 cells [8]) [%] | cell uptake rate (HEK293 cells) [%] | tumor growth inhibition rate (MCF-7 tumors) | late apoptosis/necrotic value (Q4) (MDA-MB-231 cells [10]) [%] | decrease of body weight, of original weight (A549 tumors; A549-bearing mice) | also measured
1 | folic acid-fluorescein-5(6)-isothiocyanate-arginine-paclitaxel [FA-FITC-Arg-PTX] | 25.8 | 63.2 | 38.70%±0.49% | 16.8 | 48.65 | 63.22%–89.63% | 78.1 | 89.6 | 26.7 | 2.1 | 57.63% | 36.5 | – | cell viability ([9]; tumor cells, high doses): approximately 20%
2 | CC(=O)O[C@H]1C(=O)[C@@]2(C)[C@H]([C@H](OC(=O)c3ccccc3)[C@]3(O)C[C@H](OC(=O)[C@H](O)[C@@H](NC(=O)c4ccccc4)c4ccccc4)C(C)=C1C3(C)C)[C@]1(OC(C)=O)CO[C@@H]1C[C@@H]2O [PTX, Paclitaxel, reference compound] | – | – | – | 14.6 | 35.23 | – | – | – | 19.9 | – | about 38.16% | 25.8 | about 25.34% | decrease of body weight (A549 tumors; A549-bearing mice): 3.92 g; body weight loss (MCF-7 tumors; end of treatment): 3.88 g; body weight loss, of original body weight (MCF-7 tumors; end of treatment): approximately 20%; inhibition ratio (of total cells) ([9]; MTT, 48 hours, three tumor cell lines, maximum reached): ≤ 62.4%; survival rate (normal (Kunming) mice; 15 mg/kg): 90%; survival rate (normal (Kunming) mice; 45 mg/kg): 0%; LD50 at 14 days (Acute toxicity): 25.48 ± 0.17 mg/kg
3 | CC(=O)O[C@H]1C(=O)[C@@]2(C)[C@H]([C@H](OC(=O)c3ccccc3)[C@]3(O)C[C@H](OC(=O)[C@H](OC(=O)[C@H](CCC(=O)Nc4ccc5c(c4)C(=O)OC54c5ccc(O)cc5Oc5cc(O)ccc54)NC(=O)CC[C@H](NC(=O)c4ccc(NCc5cnc6nc(N)[nH]c(=O)c6n5)cc4)C(=O)O)[C@@H](NC(=O)c4ccccc4)c4ccccc4)C(C)=C1C3(C)C)[C@]1(OC(C)=O)CO[C@@H]1C[C@@H]2O [FA-5AF-Glu-PTX, folic acid-5-aminofluorescein-glutamic-paclitaxel] | 23.3 | 59.0 | 32.19%±0.35% | 16.3 | – | 59.01%–85.93% | 75.1 | 85.9 | 27.9 | 1.9 | – | 34.1 | about 2% | inhibition rate relative to free PTX (A549 tumors; A549 tumor): ~1.3 times; solubility (Aqueous solubility): 6410 ± 180 µg/mL (≈ 3.69 mM); body weight change during treatment (MCF-7 tumors): gradual increase; free PTX released [11]: 54.84%
